ChEMBL document CHEMBL1134635, “Aziridinyl quinone antitumor agents based on indoles and cyclopent[b]indoles: structure-activity relationships for cytotoxicity and antitumor activity” (2001)

Assays:
Nucleic Acid = assay: % of DNA reductive alkylation determined by catalytic reduction of aziridinyl quinones in presence of 600 bp calf thymus DNA; type: functional; design: concentration or dose not given beside the values; conditions: Bos taurus
In short: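 Calf thymus DNA (1-2 mg, sonicated to ~600 bp) in 0.05 M Tris pH 7.4 with Pd/C, quinone added at 5:1 base pair equivalents in DMSO. Degassed under argon, H2-purged 10 min, argon-purged, then 30 °C for 24 h anaerobically. Catalyst filtered off, DNA ethanol-precipitated twice, and alkylation quantified by absorbance at 550 nm (ε 800 M-1 cm-1).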

[1] = molecular target: NAD(P)H dehydrogenase [quinone] 1 (Homo sapiens) (UniProt P15559); assay: The substrate specificity obtained from the ratio of Vmax to KM for human DT-diaphorase (from non-small-cell lung NCI-H460 cell line); type: cell-based
Chain of NAD(P)H dehydrogenase [quinone] 1 (Homo sapiens) (P15559 whole entry): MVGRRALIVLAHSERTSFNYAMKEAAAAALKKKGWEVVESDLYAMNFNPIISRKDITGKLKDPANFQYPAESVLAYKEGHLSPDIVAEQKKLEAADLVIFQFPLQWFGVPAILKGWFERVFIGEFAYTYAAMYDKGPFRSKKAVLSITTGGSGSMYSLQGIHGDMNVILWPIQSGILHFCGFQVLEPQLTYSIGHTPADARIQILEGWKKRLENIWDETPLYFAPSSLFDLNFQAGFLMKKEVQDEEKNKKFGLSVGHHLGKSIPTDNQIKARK
In short: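 Recombinant human DT-diaphorase (from NCI-H460) at 1.4 × 10^-9 M final with 0.3 mM NADH in Tris buffer, quinone 1.3 × 10-6 to 6.7 × 10^-5 M final from a 4.0 mM DMSO stock. Both parts argon-purged 20 min and held at 30 °C 10 min, then mixed.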

[2] = tested on: Panel NCI-60 (60 carcinoma cell lines); assay: Cancer specificity was measured from the +/- value under average log LC50 60-cell line.; type: functional; conditions: Homo sapiens, read-out: Average log LC50 (converted)
NCI-H460 [3] = assay: Concentration of the drug required for 50% growth inhibition against NSC (non small cell) H460 cell line.; type: functional; conditions: Homo sapiens
NCI-H460 [4] = assay: Concentration required for 50% cell kill. against NSC H460 cell line.; type: functional; conditions: Homo sapiens; for CC50: read-out: Log LC50 (the source's name) (converted)
NCI-H460 [5] = assay: Concentration of the drug required for total growth inhibition against NSC H460 cell line.; type: functional; conditions: Homo sapiens, read-out: Log TGI (converted)
B16 [6] = assay: Treated over control values(T/C) were measured at day 25 by B16 melanoma syngraft assay at 2 mg/kg/day on day 1 after sc tumor implantation of 10 E(5) cells; type: functional, Mus musculus; conditions: route subcutaneous
In short: (§1)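 B16 melanoma syngraft in C57/bl mice, 10^5 cells implanted subcutaneously in the front flank on day 0. T/C recorded at day 25. Toxic means early lethality, or ≥50% lethality before any control deaths.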

B16 [7] = assay: Treated over control values(T/C) were measured at day 25 by B16 melanoma syngraft assay at 3 mg/kg/day on day 5 after sc tumor implantation of 10 E(5) cells; type: functional, Mus musculus; conditions: route subcutaneous; in short: as §1
B16 [8] = assay: Treated over control values(T/C) were measured at day 25 by B16 melanoma syngraft assay at 5 mg/kg/day on day 9 after sc tumor implantation of 10 E(5) cells; type: functional, Mus musculus; conditions: route subcutaneous; in short: as §1
[9] = tested on: Panel NCI-60 (60 carcinoma cell lines); assay: Cancer specificity was measured from the +/- value under average log LC50 NCI 60-cell line.; type: functional; conditions: Homo sapiens, read-out: Average log LC50 (converted)
NCI-H460 [10] = assay: Concentration required for 50% growth inhibition against NSC (non small cell) H460 cell line.; type: functional; conditions: Homo sapiens
NCI-H460 [11] = assay: Concentration required for 50% cell kill against NSC H460 cell line.; type: functional; conditions: Homo sapiens, read-out: Log LC50 (the source's name) (converted)
NCI-H460 [12] = assay: Concentration required for total growth inhibition against NSC H460 cell line.; type: functional; conditions: Homo sapiens, read-out: Log TGI (converted)
[13] = tested on: Panel NCI-60 (60 carcinoma cell lines); assay: Cancer specificity was measured from the +/- value under average log LC50 60-cell line; type: functional; conditions: Homo sapiens, read-out: Average log LC50 (converted)

SMILES	Activity (Nucleic Acid) [%]	Ratio [1]	LC50 [2] [nM]	GI50 (NCI-H460 [3]) [nM]	TGI (NCI-H460 [5]) [nM]	Activity (B16 [6]) [%]	Activity (B16 [7]) [%]	Activity (B16 [8]) [%]	also measured
CC(=O)OC1CCc2c3c(n(C(C)=O)c21)C(=O)C(C)=C(N1CC1)C3=O (stereo not given)	1.2	132000							
CC1=C(N2CC2)C(=O)c2c(c3c(n2C)C(O)CC3)C1=O (stereo not given)	0.3	85500	100000	1260	7590				LC50 (NCI-H460 [4]): 50100 nM
CC(=O)OC1CCc2c3c(n(C(C)=O)c21)C(=O)C(N1CC1)=CC3=O (stereo not given)	12	234000				50	>50	>50	
CC1=C(N2CC2)C(=O)c2c([nH]c(C)c2C)C1=O						10	60	>50	
CC(=O)OC1CCc2c3c(n(C)c21)C(=O)C(N1CC1)=C(C)C3=O (stereo not given)	1.4	30000							
CC(=O)OC1CCc2c1[nH]c1c2C(=O)C(N2CC2)=C(C)C1=O (stereo not given)	21	65500							
CC(=O)OC1CCc2c1[nH]c1c2C(=O)C(N2CC2)=CC1=O (stereo not given)	34	651000							
CC1=C(N2CC2)C(=O)c2c([nH]c3c2CCC3O)C1=O (stereo not given)	11.2	147000	18200	10	21.4				LC50 (NCI-H460 [4]): 851 nM
O=C1C=C(N2CC2)C(=O)c2c1[nH]c1c2CCC1O (stereo not given)	22.5	405000							CC50 [9]: 2190 nM; GI50 (NCI-H460 [10]): 10 nM; CC50 (NCI-H460 [11]): 295 nM; TGI (NCI-H460 [12]): 102 nM
CCOC(=O)c1[nH]c2c(c1CO)C(=O)C(N1CC1)=CC2=O	37	4.3e+06	1620	10	100				LC50 (NCI-H460 [4]): 631 nM
CC(=O)OC1CCc2c3c(n(C(C)=O)c21)C(=O)C(N1CC1)=C(C)C3=O (stereo not given)	9	56200	25100	83.2	437	37	15	15	LC50 (NCI-H460 [4]): 5010 nM
CC(=O)OCc1[nH]c2c(c1COC(C)=O)C(=O)C(N1CC1)=CC2=O	43	172000							
CC(=O)OCc1[nH]c2c(c1COC(C)=O)C(=O)C(C)=C(N1CC1)C2=O	37	158000	30200	35.5	178	74	>50	>50	CC50 (NCI-H460 [4]): 603 nM
CC(=O)OC1CCc2c1[nH]c1c2C(=O)C=C(N2CC2)C1=O (stereo not given)	29	802000						>50	
CC1=C(N2CC2)C(=O)c2[nH]c(CO)c(C)c2C1=O						61	37	34	
CC1=C(N2CC2)C(=O)c2[nH]c(CO)c(CO)c2C1=O	4	106000				54	>50	>50	

SMILES	Activity (Nucleic Acid) [%]	Ratio [1]	LC50 [2] [nM]	GI50 (NCI-H460 [3]) [nM]	TGI (NCI-H460 [5]) [nM]	Activity (B16 [6]) [%]	Activity (B16 [7]) [%]	Activity (B16 [8]) [%]	also measured
CC(=O)OC1CCc2c3c(n(C(C)=O)c21)C(=O)C=C(N1CC1)C3=O (stereo not given)	14	705000							
O=C1C=C(N2CC2)C(=O)c2c1[nH]c(CO)c2CO	16.7	587000				>50	>50	>50	
CCOC(=O)c1[nH]c2c(c1CO)C(=O)C(N1CC1)=C(C)C2=O	5.6	403000	2040	10	10.2				CC50 (NCI-H460 [4]): 87.1 nM
CC(=O)OC1CCc2c1[nH]c1c2C(=O)C(C)=C(N2CC2)C1=O (stereo not given)	44	160000	21400	112	676				LC50 (NCI-H460 [4]): 1230 nM
CC1=C(N2CC2)C(=O)c2c(CO)c(CO)n(C)c2C1=O	0	32600							
CC1=C(N2CC2)C(=O)c2[nH]c3c(c2C1=O)CCC3O (stereo not given)	10	142000	72400	10	107	75		45	
Cn1c(CO)c(CO)c2c1C(=O)C=C(N1CC1)C2=O	3.8	302000	4470	10	10	>50	>50	>50	LC50 (NCI-H460 [4]): 10 nM
O=C1C(N2CC2)=CC(=O)c2c1[nH]c(CO)c2CO	3.4	274000	8510	138	1150				LC50 (NCI-H460 [4]): 11700 nM
CC1=C(N2CC2)C(=O)c2c(c(CO)c(CO)n2C)C1=O	0	41700						>50	GI50 (NCI-H460 [10]): 38.9 nM; TGI (NCI-H460 [12]): 219 nM
CCOC(=O)c1[nH]c2c(c1CO)C(=O)C=C(N1CC1)C2=O	2.2			1580	4070				CC50 [13]: 4790 nM
CC1=C(N2CC2)C(=O)c2[nH]c(C)c(C)c2C1=O						22	>50	>50	
O=C1C(N2CC2)=CC(=O)c2c1[nH]c1c2CCC1O (stereo not given)	30	128000	2570	7.24	57.5				CC50 (NCI-H460 [4]): 1780 nM
CCOC(=O)c1[nH]c2c(c1COC(C)=O)C(=O)C(N1CC1)=CC2=O	91.2	722000	2400	37.1	170				CC50 (NCI-H460 [4]): 603 nM
CC1=C(N2CC2)C(=O)c2c([nH]c(CO)c2CO)C1=O	2	81500	2880	10	32.4	36	>50	>50	LC50 (NCI-H460 [4]): 1170 nM
CC(=O)OCc1[nH]c2c(c1C)C(=O)C(N1CC1)=C(C)C2=O						47	>50	>50	
